Source: ChEMBL document CHEMBL3351296, “Synthesis, antioxidant and photoprotection activities of hybrid derivatives useful to prevent skin cancer” (Bioorg Med Chem, 2014)

Columns and labels:
[1] = In vitro photoprotection of the compound assessed as UVA protection factor by Optometric 290S analyzer
Outline: (§1)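 Transmittance scans were taken from 290 to 400 nm at 2 nm intervals and compared against a reference scan. SPF, UVA protection factor and UVA/UVB ratio were calculated from the transmittance data.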

[2] = In vitro photoprotection of the compound assessed as UVA to UVB ratio by Optometric 290S analyzer; outline: as §1
[3] = Antioxidant activity of the compound assessed as reduction in absorbance of DPPH after 60 mins incubation by DPPH radical scavenging /microplate assay; type: physicochemical
Outline: (§2)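 DPPH radical prepared in methanol. Test compounds and standards made as 10 mM DMSO stocks, diluted in methanol, and tested at […]; final DMSO […]. Samples mixed with DPPH in triplicate, kept at 37 °C protected from light, and read at 519 nm after 30 and 60 min. % scavenging = (Abs control − Abs sample)/Abs control × 100.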

[4] = In vitro photoprotection of the compound assessed as sun protection factor by Optometric 290S analyzer; outline: as §1
[5] = Antioxidant activity of the compound assessed as reduction in absorbance of DPPH after 60 mins incubation at 35 uM by DPPH radical scavenging /microplate assay; type: physicochemical; details: 1 h; outline: as §2
[6] = Antioxidant activity of the compound assessed as reduction in absorbance of DPPH after 60 mins incubation at 300 uM by DPPH radical scavenging /microplate assay; type: physicochemical; details: 1 h; outline: as §2
[7] = Antioxidant activity of the compound assessed as reduction in absorbance of DPPH after 60 mins incubation at 100 uM by DPPH radical scavenging /microplate assay; type: physicochemical; details: 1 h; outline: as §2
[8] = Antioxidant activity of the compound assessed as reduction in absorbance of DPPH after 60 mins incubation at 1000 uM by DPPH radical scavenging /microplate assay; type: physicochemical; details: 1 h; outline: as §2

Structure (SMILES) | IC50 [3] | inhibition (INH) [5] | inhibition (INH) [6] | inhibition (INH) [7] | inhibition (INH) [8] | UVAPF [1] | Ratio [2] | SPF [4]
COc1ccc(C(=O)CC(=O)c2ccc(C(C)(C)C)cc2)cc1 | – | – | – | – | – | 39 | 1.8 | –
O=C(N/N=C/c1ccc(O)cc1)c1ccc(O)cc1 | 275 µM | 18.4% | 54.4% | 38% | 65% | 2 | 0.8 | 3
Oc1ccc(/C=C/c2cc(O)cc(O)c2)cc1 [RESVERATROL] | 110 µM | 20.5% | 71.3% | 45.5% | 73.8% | 2 | 0.6 | 2
O=C(N/N=C/c1cc(O)cc(O)c1)c1ccc(O)cc1 | – | 5.6% | 26.5% | 11.2% | 34.2% | 4 | 0.6 | 5
CCCCC(CC)COC(=O)C=Cc1ccc(OC)cc1 (configuration not stated) | – | – | – | – | – | – | – | 13
COc1ccc(C(=O)c2ccccc2)c(O)c1 | – | – | – | – | – | – | 0.6 | 1
O=C1O[C@H]([C@@H](O)CO)C(O)=C1O [ASCORBIC ACID] | 64.2 µM | 18.8% | 80.7% | 77.9% | 81.2% | – | – | –

More lines, main results first:

IC50 [3] | inhibition (INH) [5] | inhibition (INH) [6] | inhibition (INH) [7] | inhibition (INH) [8] | Structure (SMILES) | UVAPF [1] | Ratio [2] | SPF [4]
– | -6.6% | -5.6% | -8.3% | -7.1% | COc1ccc(/C=C/C=N/NC(=O)c2ccc(C(C)(C)C)cc2)cc1 | 4 | 1 | 4
– | -3.4% | -2.6% | -1.5% | 2.8% | COc1ccc(/C=C/C=N/NC(=O)c2ccc(O)cc2)cc1 | 2 | 1.1 | 2
– | 7% | 20.1% | 10.9% | 31.3% | CC(C)(C)c1ccc(C(=O)N/N=C/c2cc(O)cc(O)c2)cc1 | 3 | 0.6 | 4
– | 10.2% | 28.9% | 15% | 38.7% | CC(C)(C)c1ccc(C(=O)N/N=C/c2ccc(O)cc2)cc1 | 2 | 0.8 | 2
88.2 µM | 34.8% | 77.2% | 56.7% | 75.5% | COc1cc(/C=C/C=N/NC(=O)c2ccc(O)cc2)ccc1O | 2 | 1.2 | 2
110 µM | 20% | 75.1% | 45.6% | 76.1% | COc1cc(/C=C/C=N/NC(=O)c2ccc(C(C)(C)C)cc2)ccc1O | 2 | 1.1 | 2
